Active and inactive are the calls of the source. No cut-off for these calls is given here.
Tests used:
[1] = organism: Homo sapiens; assay: Selectivity ratio of IC50 for TCPTP (unknown origin) to IC50 for recombinant PTP1B (unknown origin)
In short: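 Ratio of TCPTP to PTP1B IC50. Both enzymes (PTP1B at 30 nM recombinant) assayed with 2 mM pNPP, 1 mM DTT, 1 mM EDTA, pH 6.5, 30 min at 37 °C, NaOH stop, A405; IC50 by logit method, triplicate for PTP1B.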

[2] = biological target: T1, Tyrosine-protein phosphatase non-receptor type 2 (Homo sapiens) (UniProt P17706); assay: Inhibition of TCPTP (unknown origin) assessed as pNPP hydrolysis at 25 uM after 30 mins relative to control
T1 sequence (whole entry): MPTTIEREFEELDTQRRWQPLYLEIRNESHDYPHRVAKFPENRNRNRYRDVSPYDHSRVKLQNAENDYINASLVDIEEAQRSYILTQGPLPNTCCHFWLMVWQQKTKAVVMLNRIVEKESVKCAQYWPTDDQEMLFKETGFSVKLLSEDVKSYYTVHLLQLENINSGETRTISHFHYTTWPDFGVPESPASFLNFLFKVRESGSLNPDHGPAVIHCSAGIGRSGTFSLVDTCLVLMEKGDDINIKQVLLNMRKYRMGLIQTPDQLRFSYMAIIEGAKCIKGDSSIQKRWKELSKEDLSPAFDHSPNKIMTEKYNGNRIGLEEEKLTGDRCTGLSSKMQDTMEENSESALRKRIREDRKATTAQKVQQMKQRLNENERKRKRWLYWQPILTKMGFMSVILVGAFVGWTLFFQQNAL

[3] = biological target: T2, Tyrosine-protein phosphatase non-receptor type 11 (Homo sapiens) (UniProt Q06124); assay: Inhibition of SHP2 (unknown origin) using pNPP as substrate at 25 uM relative to control
T2 sequence (whole entry): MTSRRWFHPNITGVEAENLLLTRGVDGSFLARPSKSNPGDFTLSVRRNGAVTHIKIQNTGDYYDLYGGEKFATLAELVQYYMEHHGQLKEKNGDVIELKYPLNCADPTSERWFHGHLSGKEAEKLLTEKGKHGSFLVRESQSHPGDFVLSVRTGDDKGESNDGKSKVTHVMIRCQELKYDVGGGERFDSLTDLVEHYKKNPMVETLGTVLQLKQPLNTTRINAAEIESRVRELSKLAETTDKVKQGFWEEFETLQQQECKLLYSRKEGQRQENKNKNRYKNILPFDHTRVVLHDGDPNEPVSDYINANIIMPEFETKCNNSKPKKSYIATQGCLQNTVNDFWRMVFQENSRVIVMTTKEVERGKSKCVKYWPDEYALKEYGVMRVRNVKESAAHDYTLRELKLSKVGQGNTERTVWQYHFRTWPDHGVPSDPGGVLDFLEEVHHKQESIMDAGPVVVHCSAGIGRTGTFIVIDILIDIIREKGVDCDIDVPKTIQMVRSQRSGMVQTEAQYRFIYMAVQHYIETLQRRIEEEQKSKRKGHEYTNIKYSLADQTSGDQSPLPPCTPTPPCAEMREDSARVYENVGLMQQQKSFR

[4] = biological target: Receptor-type tyrosine-protein phosphatase F (Homo sapiens) (UniProt P10586); assay: Inhibition of LAR (unknown origin) using pNPP as substrate at 25 uM relative to control
Receptor-type tyrosine-protein phosphatase F (Homo sapiens), sequence (P10586 whole entry): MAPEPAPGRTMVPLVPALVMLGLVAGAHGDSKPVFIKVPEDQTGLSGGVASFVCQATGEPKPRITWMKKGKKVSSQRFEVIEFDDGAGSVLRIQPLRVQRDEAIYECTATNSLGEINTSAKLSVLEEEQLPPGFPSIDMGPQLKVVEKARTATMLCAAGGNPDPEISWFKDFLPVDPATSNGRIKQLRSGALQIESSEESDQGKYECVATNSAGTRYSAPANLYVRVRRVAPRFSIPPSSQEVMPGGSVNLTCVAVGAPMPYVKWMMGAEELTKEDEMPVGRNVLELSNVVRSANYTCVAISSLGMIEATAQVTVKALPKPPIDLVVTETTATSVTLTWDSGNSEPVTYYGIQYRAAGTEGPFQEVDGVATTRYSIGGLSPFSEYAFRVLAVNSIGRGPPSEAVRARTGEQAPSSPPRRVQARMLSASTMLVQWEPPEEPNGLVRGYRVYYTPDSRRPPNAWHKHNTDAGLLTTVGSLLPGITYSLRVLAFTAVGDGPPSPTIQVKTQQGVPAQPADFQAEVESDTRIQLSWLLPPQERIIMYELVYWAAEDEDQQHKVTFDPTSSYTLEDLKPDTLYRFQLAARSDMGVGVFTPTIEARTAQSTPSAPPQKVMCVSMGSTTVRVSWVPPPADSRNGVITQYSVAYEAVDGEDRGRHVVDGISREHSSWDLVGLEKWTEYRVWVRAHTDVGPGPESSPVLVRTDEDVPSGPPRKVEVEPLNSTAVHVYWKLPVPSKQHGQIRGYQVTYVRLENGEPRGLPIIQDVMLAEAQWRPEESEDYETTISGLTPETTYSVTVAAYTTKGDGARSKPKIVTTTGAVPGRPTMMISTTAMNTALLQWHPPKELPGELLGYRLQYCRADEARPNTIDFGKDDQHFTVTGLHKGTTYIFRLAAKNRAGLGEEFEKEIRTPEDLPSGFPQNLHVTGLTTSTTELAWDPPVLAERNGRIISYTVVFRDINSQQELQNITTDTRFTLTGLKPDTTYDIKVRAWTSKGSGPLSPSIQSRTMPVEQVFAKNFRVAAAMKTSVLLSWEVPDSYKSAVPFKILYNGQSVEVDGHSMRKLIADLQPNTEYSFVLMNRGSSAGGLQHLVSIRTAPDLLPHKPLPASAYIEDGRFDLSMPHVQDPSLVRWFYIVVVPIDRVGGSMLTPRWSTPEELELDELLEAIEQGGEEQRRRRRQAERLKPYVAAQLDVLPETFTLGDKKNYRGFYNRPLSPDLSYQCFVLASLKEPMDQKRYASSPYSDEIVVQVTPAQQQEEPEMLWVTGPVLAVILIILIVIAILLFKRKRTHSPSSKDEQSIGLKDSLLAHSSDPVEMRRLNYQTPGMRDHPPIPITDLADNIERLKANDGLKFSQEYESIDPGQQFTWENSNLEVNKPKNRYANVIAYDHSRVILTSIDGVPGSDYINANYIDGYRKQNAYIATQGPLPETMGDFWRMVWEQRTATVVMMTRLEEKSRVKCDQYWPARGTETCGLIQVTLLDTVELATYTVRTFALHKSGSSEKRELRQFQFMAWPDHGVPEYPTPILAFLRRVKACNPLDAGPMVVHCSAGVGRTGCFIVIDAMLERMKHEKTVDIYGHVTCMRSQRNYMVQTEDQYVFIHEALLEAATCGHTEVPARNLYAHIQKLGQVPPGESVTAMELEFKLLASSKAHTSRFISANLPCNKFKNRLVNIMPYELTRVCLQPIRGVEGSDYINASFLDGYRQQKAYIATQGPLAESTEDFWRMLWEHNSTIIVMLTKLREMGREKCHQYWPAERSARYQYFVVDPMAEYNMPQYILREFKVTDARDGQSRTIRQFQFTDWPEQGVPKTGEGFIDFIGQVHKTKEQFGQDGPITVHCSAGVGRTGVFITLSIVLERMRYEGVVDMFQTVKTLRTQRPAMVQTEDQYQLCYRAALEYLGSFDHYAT

[5] = tested on: CHO; assay: Inhibition of PTP1B in CHO cells transfected with human insulin receptor-beta assessed as increase in insulin-mediated tyrosine phosphorylation of insulin receptor-beta at 25 to 50 uM preincubated for 4 hrs followed by insulin stimulation measured after 10 mins by Western blot analysis; assay type: cell-based; details: Cricetulus griseus
In short: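 CHO cells in F12/10% FBS transfected 8 h with 2 µg human IR plasmid, reseeded and grown 24 h at 37 °C, 5% CO2. Serum-starved 2 h, compound 4 h, then 10 nM insulin 10 min. Lysates (Triton/HEPES pH 7.4 buffer) run on SDS-PAGE, blotted with PY-20 and β-actin.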

[6] = biological target: T3, Tyrosine-protein phosphatase non-receptor type 1 (Homo sapiens) (UniProt P18031); assay: Competitive inhibition of recombinant PTP1B (unknown origin) assessed as pNPP hydrolysis at 0.1 to 0.8 uM after 30 mins by Lineweaver-Burk plot analysis
T3 sequence (whole entry): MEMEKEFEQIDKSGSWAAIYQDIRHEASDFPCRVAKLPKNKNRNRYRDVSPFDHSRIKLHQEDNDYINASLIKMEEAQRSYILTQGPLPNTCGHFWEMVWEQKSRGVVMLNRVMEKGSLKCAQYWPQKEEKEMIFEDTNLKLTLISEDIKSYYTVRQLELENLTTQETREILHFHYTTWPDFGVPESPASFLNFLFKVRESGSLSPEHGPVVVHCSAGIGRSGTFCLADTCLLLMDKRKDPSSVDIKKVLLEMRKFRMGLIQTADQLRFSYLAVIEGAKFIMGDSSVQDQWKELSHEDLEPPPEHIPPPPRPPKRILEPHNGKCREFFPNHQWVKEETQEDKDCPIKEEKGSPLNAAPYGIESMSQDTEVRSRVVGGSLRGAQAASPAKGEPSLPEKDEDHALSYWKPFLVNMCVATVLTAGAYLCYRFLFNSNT
In short: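 Kinetics in 100 µL of 50 mM MOPS pH 6.5 with 30 nM recombinant PTP1B. pNPP in 2-fold dilutions from 64 mM, inhibitor at 0.1–0.8 µM (0 as reference). Km and Vmax from Michaelis–Menten fits; mechanism judged by Lineweaver–Burk double-reciprocal plots.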

[7] = biological target: Tyrosine-protein phosphatase non-receptor type 6 (Homo sapiens) (UniProt P29350); assay: Inhibition of SHP1 (unknown origin) using pNPP as substrate at 25 uM relative to control
Tyrosine-protein phosphatase non-receptor type 6 (Homo sapiens), sequence (P29350 whole entry): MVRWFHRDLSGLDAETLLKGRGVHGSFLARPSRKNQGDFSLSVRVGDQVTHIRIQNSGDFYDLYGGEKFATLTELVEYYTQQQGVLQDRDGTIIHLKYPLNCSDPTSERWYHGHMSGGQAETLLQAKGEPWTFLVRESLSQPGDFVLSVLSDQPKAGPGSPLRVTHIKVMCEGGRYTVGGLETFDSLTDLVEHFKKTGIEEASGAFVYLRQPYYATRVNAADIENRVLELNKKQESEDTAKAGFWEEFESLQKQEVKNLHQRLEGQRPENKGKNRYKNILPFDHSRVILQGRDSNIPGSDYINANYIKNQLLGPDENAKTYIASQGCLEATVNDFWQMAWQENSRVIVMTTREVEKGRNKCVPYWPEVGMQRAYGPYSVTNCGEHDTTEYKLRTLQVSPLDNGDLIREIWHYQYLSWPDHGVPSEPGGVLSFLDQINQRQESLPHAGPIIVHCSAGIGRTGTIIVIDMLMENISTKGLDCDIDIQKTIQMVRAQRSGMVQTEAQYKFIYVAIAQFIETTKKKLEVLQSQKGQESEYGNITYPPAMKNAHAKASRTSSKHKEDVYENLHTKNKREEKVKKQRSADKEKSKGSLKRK

| Ratio IC50 [1] | inhibition [2] [%] | inhibition [3] [%] | inhibition [4] [%] | inhibition [6] | inhibition [7] [%] | Structure (SMILES) | inhibition [5] |
| --- | --- | --- | --- | --- | --- | --- | --- |
| > 120 | < 50 | < 50 | < 50 | Active |  | CCOc1cc(NS(C)(=O)=O)c(OCC)cc1CNC(=O)Nc1ccc(OC)cc1 | Active |
| 6 |  | < 50 | < 50 |  |  | CCOc1cc(NS(C)(=O)=O)c(OCC)cc1CNC(=O)Nc1ccc(Br)cc1 |  |
| 16 |  | < 50 | < 50 |  | < 50 | CCOc1cc(NS(C)(=O)=O)c(OCC)cc1CNC(=O)Nc1ccc(C)cc1 |  |
